S1P4 ag: human S1P4 receptor agonism; 220,000 tested, 0.35% active; activation, % at 4.98 µM; S1P4-expressing cell line, agonist reporter assay; O95977; AID 1509; in the data active means activation above about 11%;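 further: 0% = DMSO vehicle and 100% = reference agonist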
Target sequence (O95977 whole entry, looked up): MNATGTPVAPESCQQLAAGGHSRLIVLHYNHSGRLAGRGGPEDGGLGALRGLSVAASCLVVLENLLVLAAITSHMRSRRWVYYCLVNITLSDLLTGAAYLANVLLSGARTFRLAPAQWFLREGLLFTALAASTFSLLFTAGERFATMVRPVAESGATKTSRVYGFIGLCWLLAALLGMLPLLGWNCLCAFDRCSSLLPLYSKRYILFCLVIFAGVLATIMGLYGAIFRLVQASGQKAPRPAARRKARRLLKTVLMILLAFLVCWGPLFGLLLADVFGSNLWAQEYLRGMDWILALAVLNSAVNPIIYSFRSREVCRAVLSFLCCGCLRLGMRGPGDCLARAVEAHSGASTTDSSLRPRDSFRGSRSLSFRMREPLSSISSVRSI
TbHK1 inh: blocks Trypanosoma brucei hexokinase 1 activity; recombinant TbHK1, G6PDH-coupled NADH A340; 220,000 tested, 0.11% active; inhibition, % at 10 µM;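 active means inhibition of 50% or more in the single-dose primary screen; inactive means inhibition below 50%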
S1P4 antag: human S1P4 receptor antagonism; O95977; S1P4-expressing cells, antagonist mode, reporter read-out; inhibition, % at 4.98 µM; 220,000 tested, 0.26% active; AID 1510; in the data active means inhibition above about 29%;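 further: 0% = wells stimulated with agonist and 100% = vehicle wells without agonist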
zVAD death inh: blocks zVAD induced death of L929 cells. L929 zVAD necroptosis rescue, ATP luminescence, 24 h; with zVAD 60 µM. viability rescue, % at 10 µM. 220,000 tested, 0.38% active;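 active means activation, scaled between plate controls, above about 75%, limit read from the data; inactive means activation under that limit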;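 further: 0% = zVAD with DMSO and 100% = DMSO alone without zVAD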
Dynein cargo inh: blocks dynein driven cargo transport along microtubules. z-score, hits read low. AID 1381. 3617.4 mouse cells, GR-EGFP nuclear translocation imaging; test concentration mostly 20 µM; stimulated with dexamethasone, 1 µM; stronger effect = lower value. 220,000 tested, 0.47% active;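 active means plate z-score of nuclear minus cytoplasmic receptor signal below a set negative limit, without overly bright fluorescence or cell loss, cut at about -3.5 in these data, passing the limit was not always enough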;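 further: z-score of nuclear minus cytoplasmic ring GR-EGFP intensity difference per well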
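Also added: dexamethasone, 1.0 µM final. Medium: tet-free, stripped-serum medium. Detection: fixed, Hoechst-stained cells imaged at 10x for EGFP. Read-out: nuclear-to-cytoplasmic GR-EGFP distribution per well. Times: induction 48 h, compound 1 h, agonist 30 min.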
TNF necrop inh: blocks TNF-alpha induced death of Jurkat FADD-/- cells | Jurkat FADD-/- TNF necroptosis rescue, ATP luminescence, 24 h; 0 = TNF only, 100 = no-TNF cells | activation (protection from cell death), % at 10 µM | 220,000 tested, 0.068% active | AID 463075;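 active means activation, meaning protection from cell death, of at least 50% relative to plate controls; inactive means activation below 50%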;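 further: necroptosis triggered by 40 ng/mL TNF-alpha added together with compound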
Numbers without * were called inactive; · = not tested or not shown. Shown are actives, neighbours in structure and some others; about 1.5% of the full set was active somewhere.

SMILES | S1P4 ag | TbHK1 inh | S1P4 antag | zVAD death inh | Dynein cargo inh | TNF necrop inh
COc1ccccc1/C=C/C(=O)c1cc(Br)ccc1OC(=O)c1ccco1 | 0 | -7 | 14 | 0 | -5.3* | -16
COc1ccccc1-c1cc(C(F)(F)F)nc(S(=O)(=O)CCCC(=O)Nc2cccnc2Cl)n1 | -1 | -6 | 50* | -1 | -4.4* | -13
COCc1cc(Sc2ccc(Cl)cc2)nc(C)n1 | 0 | 2 | -3 | 1 | -0.73 | -1
CCC(=O)N1c2ccccc2-c2nnc(SC)nc2OC1c1ccc(N(C)C)cc1 (configuration not stated) | 220* | -10 | -9 | · | -0.19 | -11
O/N=C/c1cccnc1Sc1ccccc1 | 1 | 0 | 4 | 2 | -0.47 | 2
O=S(=O)(NCCSc1ccccn1)c1ccc(Br)cc1 | 2 | -4 | -8 | 8 | -0.5 | 1
O=C(c1ccc(N2CCCCC2)c([N+](=O)[O-])c1)N(c1ccccn1)c1ccccn1 | -1 | -6 | 6 | 0 | -0.63 | 0
Cc1ccc(NC(=O)COc2ccc(Br)cc2CO)cc1 | 1 | -3 | 1 | 0 | -0.01 | 1
CC(=O)Nc1ccc(/C(C)=N/Nc2nc(Nc3cccc4ccccc34)nc(N3CCOCC3)n2)cc1 | -2 | -12 | -5 | 0 | -0.26 | 3
COc1ccc(-n2c(C)nc3sc4c(c3c2=O)CCC4)cc1 | -1 | -4 | 5 | 23 | -0.32 | 93*
CC(=O)Nc1nc(C)c(-c2csc(Nc3ccc(O)cc3)n2)s1 | -2 | -11 | 9 | 77* | 2.1 | 1
O=C(NN1C(=O)/C(=C/C=C/c2ccco2)SC1=S)c1ccccc1O | 1 | 63* | -9 | 0 | -1.4 | -5
O=C(Cn1c(C(F)(F)F)nc2ccccc21)Oc1cccc(C(F)(F)F)c1 | 0 | 1 | 10 | 1 | -4.2* | -1
COC(=O)c1cccc(Nc2ccc([N+](=O)[O-])cn2)c1 | 0 | -11 | -11 | 45 | -0.38 | 3
O=C(Cn1cnc2ccc(Br)cc2c1=O)c1cccs1 | 1 | -5 | -9 | 1 | -0.63 | 74*
C/C(=N/NC(=O)COc1cc(C)ccc1C(C)C)C(=O)O | 0 | 9 | -3 | 1 | 0.065 | 0
Cc1cc(C)c(S(=O)(=O)/N=C2/C=C(Sc3ncn[nH]3)C(=O)c3ccccc32)cc1C | 1 | 38 | 0 | 1 | -6.6* | -9
CC(C)CCN1CCN(CC(c2ccccc2)c2ccccc2)CC1CCO (configuration not stated) | 2 | 5 | -12 | -1 | 0.36 | 1
Cc1ccc(NC(=O)CCC(=O)NNC(=O)c2ccccc2[N+](=O)[O-])c(C)c1 | -1 | -1 | -20 | 1 | -0.43 | -1
COc1ccc(-n2nnnc2S(=O)(=O)CC(=O)N2CCCCC2)cc1 | -3 | 8 | 54* | 79* | -3.9* | -16
CN(Cc1ccccc1)c1nc2nonc2nc1N1CCCC(CN2CCCC2=O)C1 (configuration not stated) | 0 | -35 | -17 | 0 | 1.1 | -2
CC1=CC(C)(C)Nc2ccc(OC(=O)C(Cc3ccccc3)N3C(=O)c4ccccc4C3=O)cc21 (configuration not stated) | 2 | -15 | -4 | 97* | -0.32 | -5
CCN(CC)CCNC(=O)c1ccc(Sc2ccc(Cl)cc2)c(NC(C)=O)c1 | 0 | -4 | -2 | 0 | -1.3 | 5
C=CCOC(=O)c1cc(-c2ccc(/C=C3\C(=O)NC(=O)C(C#N)=C3C)o2)ccc1Cl | 3 | -9 | -13 | 0 | -4.4* | -4
CC(C)(Sc1cc(C(C)(C)C)c(O)c(C(C)(C)C)c1)Sc1cc(C(C)(C)C)c(O)c(C(C)(C)C)c1 | 49* | -13 | -19 | 2 | -1.3 | 2
SMILES | S1P4 ag | TbHK1 inh | S1P4 antag | zVAD death inh | Dynein cargo inh | TNF necrop inh
O=C1N/C(=N\N=C\c2ccccn2)SC1Cc1cccc(SC(F)F)c1 (configuration not stated) | 1 | -16 | -16 | 82* | -0.81 | -15
CCn1c(SCC(=O)N2CCOCC2)nc2sc3c(c2c1=O)CCCC3 | 2 | -26 | -18 | -1 | 3.7 | -1
COc1cccc(C(=O)O/N=C2\CCS(=O)(=O)c3sccc32)c1 | 0 | 1 | -1 | 2 | -0.36 | 1
O=[N+]([O-])c1ccc(Nc2cccc(F)c2)nc1 | 0 | -15 | 5 | 3 | 0.12 | 70*
CCCCCCC(=O)Cc1cc(OC)c(OC)cc1C=C(C(=O)OCC)C(=O)OCC | 0 | -1 | 22 | 2 | -4.3* | 1
O=c1c2ccccc2sn1-c1cc(S(=O)(=O)N2CCOCC2)ccc1N1CCOCC1 | 1 | 50* | 4 | 1 | -6.5* | -4
CCCC[C@@H]1CNC(=S)N1CCCC | 0 | -4 | 6 | 0 | 0.43 | 0
CCOC(=O)C1CCCc2c1[nH]c1ccc(Cl)cc21 (configuration not stated) | -1 | -2 | 5 | 5 | 1.9 | 2
O=C(CC(=O)c1cc(Cl)ccc1O)c1ccccc1 | -2 | -3 | -9 | 0 | 0.15 | -4
CN1C/C(=C/c2cccnc2)C(=O)/C(=C/c2cccnc2)C1 | 0 | -41 | 9 | -1 | -5.9* | 80*
Cc1nc(N)c(CC(Br)CBr)c(Cl)n1 (configuration not stated) | -1 | -8 | 9 | -1 | 0.27 | 1
CCC(C)(C)c1ccc(OCCCC[n+]2ccccc2)c(C(C)(C)CC)c1 | 2 | 15 | -101 | 1 | -3.7* | -13
CCOC(=O)C1(Cc2ccccc2)CCCN(Cc2ccc(OCCO)cc2)C1 (configuration not stated) | -2 | 8 | -11 | -1 | -0.74 | 0
O=C(Nc1nc(-c2ccc3c(c2)OCO3)cs1)C1CC1 | 1 | -8 | -9 | 76* | 1.8 | 8
Cn1nnnc1SCCNCc1ccccc1F | 4 | 4 | -1 | -1 | -0.64 | 0
COc1ccccc1N=C1SCC(=O)N1Cc1ccco1 | 0 | -4 | -6 | 0 | 0.056 | 1
Cc1ccc(C=C2C(Cl)=C(Cl)C(Cl)=C2Cl)cc1 | 0 | -11 | 9 | 3 | -6.2* | -29
CCOc1ccc(/C=C/C(=O)CCC(=O)O)cc1 | 0 | -13 | -9 | 0 | -0.98 | 1
COc1ccc(NC(=O)/C(Cl)=C(/Cl)S(=O)Cc2ccccc2Cl)cn1 (configuration not stated) | -6 | 9 | 102* | -4 | -5* | -15
Cc1ccc(N=Cc2cc(Br)cc(Cl)c2O)cc1 | -1 | -7 | 9 | 0 | 2.5 | -5

High-throughput results as filed in PubChem.
